# Laboratory results from ChEMBL document CHEMBL3045605, “Synthesis and anticancer evaluation of novel 3,5-diaryl-thiazolo[4,5-d]pyrimidin-2-one derivatives” (2013).
# Key:
# Type in all cases: functional
# COLO 205 = test: Anticancer activity against Homo sapiens (human) COLO205 cells by SRB assay
# Outline: (§1)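 NCI 60-line panel, five tenfold dilutions from 10−4 to 10−8 M, growth read by sulforhodamine B staining against untreated controls. From the dose–response per line: GI50 (molar concentration giving half growth inhibition), TGI (molar concentration giving total growth inhibition, cytostatic) and LC50 (molar concentration killing 50% of initial cells, cytotoxic).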
# HCT-15 = test: Anticancer activity against Homo sapiens (human) HCT15 cells assessed as cell growth at 10 uM by SRB assay; details: read-out: Activity
# Outline: (§2)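 NCI 60-cell human tumour panel (nine cancer types) screened at one concentration, 10−5 M. Cell growth estimated by sulforhodamine B protein staining and reported as percent growth of treated cells relative to untreated controls.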
# HCC 2998 [1] = test: Anticancer activity against Homo sapiens (human) HCC2998 cells assessed as cell growth at 10 uM by SRB assay; details: read-out: Activity; outline: as §2
# NCI-H23 = test: Anticancer activity against Homo sapiens (human) NCI-H23 cells assessed as cell growth at 10 uM by SRB assay; details: read-out: Activity
# Outline: (§3)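 Single-dose screen in the NCI 60-human-tumour-cell-line panel (nine cancer types) at 10−5 M. Cell growth was estimated by sulforhodamine B protein staining and reported as percent growth of treated cells relative to untreated controls.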
# [2] = Anticancer activity against Homo sapiens (human) NCI-322M cells assessed as cell growth at 10 uM by SRB assay; details: read-out: Activity; outline: as §3
# EKVX = test: Anticancer activity against Homo sapiens (human) EKVX cells assessed as cell growth at 10 uM by SRB assay; details: read-out: Activity; outline: as §2
# [3] = Anticancer activity against Homo sapiens (human) NCI-322M cells by SRB assay
# Outline: (§4)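 Five-dose NCI 60-cell-line panel testing at tenfold dilutions from 10−4 to 10−8 M, with growth read by sulforhodamine B protein staining. For each cell line: GI50 is the molar concentration giving half growth inhibition; TGI is total growth inhibition (cytostatic); LC50 is the molar concentration killing 50% of the initial cells (cytotoxic).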
# HOP-92 = test: Anticancer activity against Homo sapiens (human) HOP92 cells by SRB assay; outline: as §1
# MOLT-4 = test: Anticancer activity against Homo sapiens (human) MOLT4 cells by SRB assay; outline: as §4
# CCRF-CEM = test: Anticancer activity against Homo sapiens (human) CCRF-CEM cells by SRB assay; outline: as §1
# HL-60(TB) = test: Anticancer activity against Homo sapiens (human) HL-60(TB) cells assessed as cell growth at 10 uM by SRB assay; details: read-out: Activity
# Outline: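 NCI 60-cell-line human tumour panel screen at a single 10−5 M concentration. Cell growth was estimated by sulforhodamine B protein staining. Results are given as percent growth of treated cells relative to untreated controls.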
# UACC-62 = test: Anticancer activity against Homo sapiens (human) UACC62 cells by SRB assay
# Outline: (§5)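 NCI five-dose follow-up on the 60-line human tumour panel at tenfold dilutions from 10−4 to 10−8 M, with growth read by sulforhodamine B protein assay against untreated controls. For each cell line, GI50 (half growth inhibition), TGI (total growth inhibition) and LC50 (50% death of initial cells) are calculated as molar concentrations.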
# SK-MEL-2 = test: Anticancer activity against Homo sapiens (human) SK-MEL-2 cells by SRB assay; outline: as §4
# MDA-MB-435 = test: Anticancer activity against Homo sapiens (human) MDA-MB-435 cells by SRB assay; outline: as §4
# LOX IMVI = test: Anticancer activity against Homo sapiens (human) LOXIMVI cells by SRB assay; outline: as §1
# SW-620 [4] = test: Anticancer activity against Homo sapiens (human) SW620 cells by SRB assay; outline: as §5
# HCC 2998 [5] = test: Anticancer activity against Homo sapiens (human) HCC2998 cells by SRB assay; outline: as §1
# OVCAR-4 = test: Anticancer activity against Homo sapiens (human) OVCAR4 cells assessed as cell growth at 10 uM by SRB assay; details: read-out: Activity; outline: as §3
# IGROV-1 = test: Anticancer activity against Homo sapiens (human) IGROV1 cells assessed as cell growth at 10 uM by SRB assay; details: read-out: Activity; outline: as §2
# M14 = test: Anticancer activity against Homo sapiens (human) M14 cells assessed as cell growth at 10 uM by SRB assay; details: read-out: Activity; outline: as §2
# SF-539 = test: Anticancer activity against Homo sapiens (human) SF539 cells assessed as cell growth at 10 uM by SRB assay; details: read-out: Activity; outline: as §3
# KM12 = test: Anticancer activity against Homo sapiens (human) KM12 cells assessed as cell growth at 10 uM by SRB assay; details: read-out: Activity; outline: as §2
# SW-620 [6] = test: Anticancer activity against Homo sapiens (human) SW620 cells assessed as cell growth at 10 uM by SRB assay; details: read-out: Activity
# Outline: (§6)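 NCI 60-cell human tumour panel (leukemia, melanoma, lung, colon, CNS, breast, ovarian, prostate, renal lines) given a single 10−5 M dose. Growth is expressed as percent growth of treated cells relative to untreated controls, with cell growth/viability estimated by sulforhodamine B protein staining.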
# HCT-116 = test: Anticancer activity against Homo sapiens (human) HCT116 cells by SRB assay; outline: as §1
# T47D [7] = test: Anticancer activity against Homo sapiens (human) T47D cells by SRB assay; outline: as §5
# MDA-MB-231 [8] = test: Anticancer activity against Homo sapiens (human) MDA-MB-231/ATCC cells by SRB assay; outline: as §1
# UO-31 = test: Anticancer activity against Homo sapiens (human) UO31 cells by SRB assay; outline: as §5
# CAKI-1 = test: Anticancer activity against Homo sapiens (human) CAKI-1 cells by SRB assay; outline: as §1
# A498 = test: Anticancer activity against Homo sapiens (human) A498 cells by SRB assay; outline: as §1
# MDA-MB-468 = test: Anticancer activity against Homo sapiens (human) MDA-MB-468 cells assessed as cell growth at 10 uM by SRB assay; details: read-out: Activity; outline: as §3
# T47D [9] = test: Anticancer activity against Homo sapiens (human) T47D cells assessed as cell growth at 10 uM by SRB assay; details: read-out: Activity; outline: as §6
# MDA-MB-231 [10] = test: Anticancer activity against Homo sapiens (human) MDA-MB-231/ATCC cells assessed as cell growth at 10 uM by SRB assay; details: read-out: Activity; outline: as §2
# Hs-578T = test: Anticancer activity against Homo sapiens (human) Hs 578T cells assessed as cell growth at 10 uM by SRB assay; details: read-out: Activity; outline: as §2
# DU-145 = test: Anticancer activity against Homo sapiens (human) DU145 cells assessed as cell growth at 10 uM by SRB assay; details: read-out: Activity; outline: as §2
# RXF 393 = test: Anticancer activity against Homo sapiens (human) RXF393 cells assessed as cell growth at 10 uM by SRB assay; details: read-out: Activity; outline: as §3
# PC-3 = test: Anticancer activity against Homo sapiens (human) PC3 cells assessed as cell growth at 10 uM by SRB assay; details: read-out: Activity; outline: as §3
# [11] = read-out: pLC50 (the source's name) (converted)
smiles,measurement,setting,value
O=c1sc2c(Cl)nc(-c3ccccc3)nc2n1-c1ccccc1,GI50,COLO 205,11.2 µM
same,growth at 10 µM,HCT-15,28%
same,growth at 10 µM,HCC 2998 [1],90%
same,growth at 10 µM,NCI-H23,20%
same,growth at 10 µM,[2],62%
same,growth at 10 µM,EKVX,84%
same,GI50,[3],14.1 µM
same,TGI,[3]; read-out: pTGI (converted),58.9 µM
same,GI50,HOP-92,3.09 µM
same,TGI,HOP-92; read-out: pTGI (converted),67.6 µM
same,GI50,MOLT-4,12.9 µM
same,GI50,CCRF-CEM,3.8 µM
same,growth at 10 µM,HL-60(TB),38%
same,GI50,UACC-62,20 µM
same,GI50,SK-MEL-2,9.12 µM
same,TGI,SK-MEL-2; read-out: pTGI,43.7 µM
same,GI50,MDA-MB-435,4.9 µM
same,TGI,MDA-MB-435; read-out: pTGI (converted),45.7 µM
same,GI50,LOX IMVI,2040 nM
same,CC50,LOX IMVI; [11],18.2 µM
same,TGI,LOX IMVI; read-out: pTGI (converted),4.79 µM
same,GI50,SW-620 [4],2750 nM
same,TGI,SW-620 [4]; read-out: pTGI (converted),9.12 µM
same,GI50,HCC 2998 [5],81.3 µM
same,growth at 10 µM,OVCAR-4,31%
same,growth at 10 µM,IGROV-1,-65%
same,growth at 10 µM,M14,16%
same,growth at 10 µM,SF-539,52%
same,growth at 10 µM,KM12,81%
same,growth at 10 µM,SW-620 [6],-4%
same,GI50,HCT-116,2090 nM
same,CC50,HCT-116; [11],9.55 µM
same,TGI,HCT-116; read-out: pTGI (converted),4.47 µM
same,GI50,T47D [7],17 µM
same,GI50,MDA-MB-231 [8],6.31 µM
same,GI50,UO-31,1320 nM
same,TGI,UO-31; read-out: pTGI (converted),2880 nM
same,GI50,CAKI-1,2340 nM
same,LC50,CAKI-1,46.8 µM
same,TGI,CAKI-1; read-out: pTGI (converted),5.75 µM
same,GI50,A498,3.47 µM
same,growth at 10 µM,MDA-MB-468,20%
same,growth at 10 µM,T47D [9],57%
same,growth at 10 µM,MDA-MB-231 [10],37%
same,growth at 10 µM,Hs-578T,12%
same,growth at 10 µM,DU-145,34%
same,growth at 10 µM,RXF 393,-4%
same,growth at 10 µM,PC-3,11%
